Compound activity: PubChem, Broad Institute
Hits are enriched below; roughly 1.4% of the tested compounds scored in any of these assays.
PDI turbidity: PDI (human) enzyme inhibition. actives 0.052% (n = 350,000). PDI insulin aggregation turbidity, A650, 90 min. inhibition, % at 10 µM. P07237;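 active means mean inhibition across replicates of 30% or more, whatever share of single replicates reach that level; inconclusive means mean inhibition below 30% while every single replicate reaches 30%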
INS-1E GSIS act: primary screen for activators of insulin secretion dependent on glucose, INS-1E cells, GLuc reporter luminescence; INS-1E GLuc reporter insulin secretion, 2-3 h; activation, % at 16.6 µM; AID 743287; actives 0.61% (n = 370,000);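 active means lowest replicate activation of at least 40%, so every replicate reaches that level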;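 further: 0% = median of neutral control wells and 100% = median of IBMX positive control wells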
ERp5 block: blocks human ERp5 reductase activity on insulin. Q15084. ERp5 insulin aggregation, absorbance 650 nm, 90 min. inhibition, % at 9.99 µM. actives 0.05% (n = 350,000);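 active means mean replicate inhibition above about 25%, with every replicate also reaching it, limit read from the data, passing the limit was not always enough; inconclusive means only one of those two criteria met; inactive means neither criterion met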
Target sequence (Q15084 whole entry, looked up): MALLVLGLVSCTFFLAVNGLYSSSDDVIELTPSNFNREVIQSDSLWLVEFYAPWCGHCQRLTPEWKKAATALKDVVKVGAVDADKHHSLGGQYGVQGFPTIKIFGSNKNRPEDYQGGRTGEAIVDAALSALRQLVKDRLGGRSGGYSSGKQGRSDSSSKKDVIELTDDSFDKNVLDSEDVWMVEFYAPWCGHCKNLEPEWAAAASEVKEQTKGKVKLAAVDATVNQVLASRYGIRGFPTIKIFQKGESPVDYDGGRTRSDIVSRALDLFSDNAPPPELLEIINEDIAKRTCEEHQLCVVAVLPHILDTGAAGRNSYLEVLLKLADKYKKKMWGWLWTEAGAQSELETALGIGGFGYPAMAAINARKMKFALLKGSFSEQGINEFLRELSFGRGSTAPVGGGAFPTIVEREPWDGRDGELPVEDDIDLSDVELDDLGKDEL
FN deposition inh: fibronectin deposition inhibition | AH1F fibroblasts, Alexa488-fibronectin deposition fluorescence, overnight | inhibition, % at 12.6 µM | actives 0.086% (n = 350,000);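 active means mean inhibition across replicates of 30% or more, regardless of how many single replicates reach that level; inconclusive means mean under 30% yet at least half of replicates reach 30%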;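 further: positive control wells lacked labelled fibronectin entirely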
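Material: AH1F fibroblasts assembling fluorescent fibronectin matrix; amount: 10000 AH1F cells/well; medium: DMEM, 2% serum; reagent: Alexa488-fibronectin, 24 nM final in well; dosing: single compound dose, delivered by pin transfer; incubation: 1 h adhesion, overnight exposure; detection: fluorescence after three HBSS washes, excitation 485 nm, emission 525 nm; measure: fibronectin deposition inhibition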
Env fusion inh: HIV envelope-mediated fusion inhibition. HeLa-JRFL Env/CEM21 cell fusion, luciferase. inhibition, % at 12.3 µM. actives 1.1% (n = 360,000);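 active means mean replicate inhibition score of at least 50 and every replicate individually at or above 50; inconclusive means only one of the two criteria met; inactive means mean below 50 and not all replicates reaching 50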;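 further: 0% = plate neutral controls and 100% = maraviroc near 300 nM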
* hit, by the source's call; u = inconclusive; x = no result shown; [ ] = another dose, or the depositor's remark.

SMILES	PDI turbidity	INS-1E GSIS act	ERp5 block	FN deposition inh	Env fusion inh
CC(=NO)C1CCC2C3CCC4=CC(=NO)CCC4(C)C3C(=O)CC12C (stereo not given)	37.4*	0.9	-3.9	x	-138.2
Cc1noc(C)c1S(=O)(=O)N(C)C[C@H]1Oc2ccc(NC(=O)Nc3ccc4c(c3)OCO4)cc2CC(=O)N([C@@H](C)CO)C[C@H]1C	x	-2.8	-0.4	x	6.6[16.7 µM]
Clc1ccc(OCCn2ccnc2)c(Cl)c1	7.0	48.5*	x	-17.8	-44.6
Cc1cc(SCC(=O)NCCN2C(=O)CSC2=O)nc2c(C)cccc12	-18.5	45.8*	x	x	x
COc1ccc(OCC(=O)Nc2ccc(N3CCOCC3)c(Cl)c2)cc1	1.0	x	x	-3.1	-21.4
C/C(=N\NC(=O)CCc1ccccc1)C1C(=O)c2ccccc2C1=O	-0.4	-1.4	-1.1	9.2	-1.6
Cc1ccc(S(=O)(=O)N[C@@H]2CC[C@H](CCNC(=O)C3CCCC3)O[C@@H]2CO)cc1	x	-6.2	0.8	10.2	15.8[16.7 µM]
COc1ccc(C=C(C(=O)O)c2ccc(OC)cc2)cc1	2.4	49.1*	-1.9	2.3	-8.3
CCN(CC)S(=O)(=O)c1ccc(Oc2ccccc2OC)cc1	8.5	-4.9	-10.5	-1.1	13.7
Cc1noc(C)c1NC(=O)NCC[C@@H]1CC[C@@H](NC(=O)Cc2cccnc2)[C@H](CO)O1	x	14.8	-0.5	-2.4	22.4[16.7 µM]
O=C1CCCCC1Sc1nnc(-c2ccc3c(c2)OCO3)o1 (stereo not given)	12.0	8.9	4.4	-9.7	67.6*
CC(C)C(=O)Nc1ccc2c(c1)C(=O)N(C)[C@@H]1CC[C@H](CC(=O)NCc3ccccc3F)O[C@H]1CO2	x	5.6	x	-0.2	6.8[16.7 µM]
CC[C@]12c3[nH]c4ccccc4c3CCN1C(=O)C(CC(=O)NC(C)(C)C)C[C@@H]2C(=O)N1CCN(C(=O)C2CC2)CC1 (stereo not given in full)	0.9	4.3	2.9	12.3	x
O=S(=O)(c1cccc(-c2nnc(-c3ccc(Br)cc3)o2)c1)N1CCCCCC1	-5.0	x	x	5.6	60.0*
c1ccc(C[C@H]2CNCCN2CCCCC2CCCCC2)cc1	6.0	56.9*	-4.4	9.3	7.2
O=C(CSCc1nc2c(nnn2Cc2ccc(F)cc2)c(=O)[nH]1)Nc1c(Cl)cc(Cl)cc1Cl	0.6	x	-2.2	-2.2	31.2
COc1ccc(-c2cncnc2-c2ccc(OC)cc2O)cc1	-0.6	23.2	2.9	5.8	u
O=C(Nc1ccccc1F)N1C[C@@H]2[C@H](c3ccccc31)[C@H](CO)N2C(=O)C1CC1	x	5.6	-0.5	30.5*	x
CC(=O)OCCCNc1cc(Sc2nc3ccccc3s2)c2nonc2c1[N+](=O)[O-]	16.5	x	x	x	x
Cn1c(=O)n(CCc2ccccc2)c2ccccc21	1.4	14.9	4.0	9.1	-21.2
Cc1ccc(OCC(=O)Nc2ccc3c(c2)nc(CCN2CCN(c4ccccn4)CC2)n3C)cc1	-4.9	11.0	6.7	6.7	60.6*
CNC[C@@H]1OCCCC[C@@H](C)Oc2ccc(NC(=O)Nc3ccc(F)cc3)cc2C(=O)N([C@@H](C)CO)C[C@@H]1C	x	-0.1	1.7	x	-2.9[16.7 µM]
C[C@H](CO)N1C[C@H](C)[C@@H](CN(C)C(=O)Nc2cccc3ccccc23)OCCCC[C@H](C)Oc2ccc(NS(=O)(=O)c3ccccc3)cc2C1=O	x	3.9	0.6	-10.8	32.4[16.7 µM]
O=C(C[C@H]1C[C@@H]2c3cc(NS(=O)(=O)c4ccc(F)cc4)ccc3O[C@@H]2[C@H](CO)O1)NCc1ccc(Cl)cc1	x	-18.7	-12.0	7.7	86.3*[16.7 µM]
CCCNC1=C(N(C(C)=O)c2cccc(F)c2)C(=O)c2ccccc2C1=O	-6.6	-24.9	0.6	13.9	78.1*
SMILES	PDI turbidity	INS-1E GSIS act	ERp5 block	FN deposition inh	Env fusion inh
OC(c1ccccc1)(c1ccccc1)C1CCN(CCCOc2cc(F)cc(F)c2)CC1	x	-42.1	4.0	-1.5	23.6
Cn1c(COc2ccccc2)nnc1SCC(=O)Nc1nnc(C2CC2)s1	-1.9	10.4	26.9*	2.0	-2.1
COCC(=O)Nc1ccc2c(c1)C(=O)N(C)[C@H]1CC[C@@H](CC(=O)NCc3ccccc3F)O[C@H]1CO2	x	0.7	-0.3	-0.2	-13.5[16.7 µM]
COc1ccc(-c2ccccc2[C@H]2[C@@H](C#N)N(C(=O)C3CCCC3)[C@H]2CO)cc1	x	-34.2	-10.1	3.7	-7.0[16.7 µM]
COc1ccc(/C=N/NS(=O)(=O)c2ccccc2)cc1OC	2.7	71.4*	-4.6	8.9	-1.6
COC(=O)[C@H]1[C@H](CO)[C@H]2Cn3c(ccc(-c4ccccc4OC)c3=O)[C@H]2N1CC1CCCCC1	x	-9.5	-0.6	x	x
COc1ccc(NC(=O)Nc2ccc3c(c2)C(=O)N([C@H](C)CO)C[C@H](C)[C@H](CN(C)S(=O)(=O)c2ccc(C)cc2)O3)cc1	x	-48.6	12.7	x	86.7*[16.7 µM]
CCCc1cc2c(OC)ccc(O)c2c(=O)n1C	x	53.3*	2.5	1.9	18.7
O=C(/C=C/c1ccccc1)NC(NC(=S)Nc1cccc(Cl)c1)C(Cl)(Cl)Cl (stereo not given)	1.5	-0.7	x	x	63.3*
CCN(CCn1cccn1)C(=O)CC1C(=O)NCCN1CCc1ccccc1 (stereo not given)	-5.6	-25.3	-1.5	-10.9	87.9*
Cc1nc(Cc2ccccc2)sc1CC#N	-7.0	42.3*	2.9	-0.2	9.5
O=C(c1ccc([N+](=O)[O-])o1)N1CCN(c2nc3c(Cl)cccc3s2)CC1	-0.6	-30.4	-2.8	-0.4	-72.5
CC(C)(C)NC(=O)C(c1ccccc1)N(Cc1cccs1)C(=O)c1csnn1 (stereo not given)	-0.2	x	x	-23.1	71.9*
C[C@H](O)C#Cc1cnc2c(c1)C(=O)N([C@@H](C)CO)C[C@H](C)[C@H](CN(C)CC1CCCCC1)O2	x	4.3	32.2*	-3.1	-14.3[16.7 µM]
CCCc1cc(CCC)n2nc(N)nc2n1	-3.2	28.1	3.2	-11.7	-14.0
CCc1ccc(NC(=O)CSCc2nc(N)nc(Nc3ccccc3CC)n2)cc1	2.3	-33.5	x	2.0	61.2*
C[C@@H]1CCCCO[C@H](CN(C)Cc2ccccc2)[C@@H](C)CN([C@H](C)CO)C(=O)c2cc(NC(=O)C3CCCCC3)ccc2O1	x	-8.0	0.9	x	-0.4[16.7 µM]
NC(CCc1ccccc1)c1csc(NC(=O)Nc2ccccc2Oc2ccccc2)n1 (stereo not given)	6.0	-6.0	2.7	-12.7	89.8*
Cc1nnc(SC(=O)N2c3ccccc3Sc3ccccc32)s1	-6.2	x	x	10.7	68.7*
CCN1[C@H](C(=O)NC2Cc3ccccc3C2)[C@@H](CO)[C@@H]2Cn3c(cccc3=O)[C@@H]21	x	4.2	-4.0	x	x
COc1ccc2c3c([nH]c2c1)[C@H](CO)N(Cc1cccnc1)CC31CN(C(=O)c2cccnc2)C1	x	-5.0	x	x	x
COCCNc1nc(Oc2cncc(Cl)c2)c2sccc2n1	-2.8	55.5*	-1.1	14.2	9.6
CCCC(=O)N1CCN(c2nc3ccccc3s2)CC1	4.2	-2.5	0.7	4.8	-17.6
COc1ccc2c3c([nH]c2c1)[C@H](CO)N(C(=O)C1CC1)CC31CN(C(=O)NC(C)C)C1	x	20.6	3.8	x	x
O=C(C[C@@H]1C[C@@H]2c3cc(NC(=O)C4CCC4)ccc3O[C@@H]2[C@H](CO)O1)NCC(F)(F)F	x	-0.9	10.1	0.9	-8.9[16.7 µM]
